The text below walks through data of PubChem BioAssay.

Calls of active or inactive are those of the source.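 The calls were made as follows, unless noted: active = GFP response above 150% of the DMSO level; inconclusive = fewer than 70 events counted for a yeast strain; inactive = the rest.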

Experiment [1] in a line: RPL19A-GFP modulators, yeast TOR pathway, confirmation, cell-based, S. cerevisiae, flow cytometry, cherry picks, mother/daughter gates (AID 2270;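 active = GFP response below 50% of the DMSO control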). As to conditions: S. cerevisiae RPL19A-GFP strain, 3 h, at 10 µM, stronger effect = lower value, 100 = same GFP as DMSO wells.
Experiment [2] is described as follows: LAP4-GFP expression modulators in yeast, confirmation, cell-based, cherry picks, flow cytometry, mother/daughter gates (AID 2271;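 active = GFP response above 150% of the DMSO control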;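 also: ratio of sample to DMSO plate mean so 100% equals DMSO level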). As to conditions: S. cerevisiae LAP4-GFP strain, 3 h, at 10 µM, stronger effect = higher value, 100 means same as DMSO control. A digest of the protocol:
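Test system: GFP-fusion yeast strain / Amount: 0.2 OD600 cells / Buffer or medium: SC medium / Dosing: 10 µM single dose / Incubation: compound exposure 3 h at 30 °C, end-over-end rotation / Detection: HT flow cytometry, GFP fluorescence channel / Evaluation: median GFP fluorescence as percent of plate-mean DMSO wells / Control set: DMSO-only negative wells, rapamycin 400 ng/mL positive wells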

Experiment [3] can be described thus: modulators of MEP2-GFP levels in yeast, confirmation, S. cerevisiae, flow cytometry GFP, cherry picks (AID 2272;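 active = GFP response above 150% of the DMSO control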;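 also: ratio of well signal to plate DMSO mean so 100% equals DMSO level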). As to conditions: S. cerevisiae MEP2-GFP strain, 3 h, at 10 µM, stronger effect = higher value.
A short description of experiment [4]: AGP1-GFP expression modulators, hit retest, confirmation, cell-based, flow cytometry, S. cerevisiae, cherry picks (AID 2273).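 Also: median GFP channel fluorescence over the whole cell population gate.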 As to conditions: S. cerevisiae AGP1-GFP strain, 3 h, at 10 µM.
The nature of experiment [5]: modulators of CIT2-GFP expression in yeast, confirmation, S. cerevisiae, GFP fusion, cherry picks, mother/daughter gates (AID 2274). As to conditions: S. cerevisiae CIT2-GFP strain, flow cytometry, 3 h, at 10 µM, stronger effect = higher value.
[6] abbreviates: measured here: daughter cell gate.
Where [7] appears, read: measured here: mother cell gate.
Where [8] appears, read: measured here: daughter cell gate response.
[9] abbreviates: measured here: mother cell gate response.

`CC(=O)c1sc(NC(=O)c2ccco2)nc1-c1ccccc1`: the GFP response vs DMSO in experiment [1] was 98.4% (inactive); in experiment [1] (setting [6]) it was 101%; in experiment [1] (setting [7]), 96.5%; in experiment [3] it was 103% (inactive). The GFP response relative to DMSO in experiment [2] was 107% (inactive); in experiment [2] (setting [8]), 101%; in experiment [2] (setting [9]) it was 108%. Also, the GFP response, % of DMSO in experiment [4] is 94.9% (inactive); in experiment [5] it was 110% (inactive); in experiment [5] (setting [6]), 112%; in experiment [5] (setting [7]), 108%.
As to `CC(C)(C)c1cc(C(c2cccnc2)N2CCN(CCO)CC2)cc(C(C)(C)C)c1O` (stereo not drawn), the GFP response vs DMSO in experiment [1] is 98.2% (inactive); in experiment [1] (setting [6]), 108%; in experiment [1] (setting [7]), 91.3%; in experiment [3], 118% (inactive). Moreover, the GFP response relative to DMSO in experiment [2] is 151% (active); in experiment [2] (setting [8]), 168%; in experiment [2] (setting [9]), 138%. For the same compound, the GFP response, % of DMSO in experiment [4] is 94.3% (inactive); in experiment [5], 99.3% (inactive); in experiment [5] (setting [6]) it was 126%; in experiment [5] (setting [7]), 82.8%.
Turning to `N/C(=N\OC(=O)c1cccc(Br)c1)c1ccccc1`, the GFP response vs DMSO in experiment [1] is 97.2% (inactive); in experiment [1] (setting [6]), 96.4%; in experiment [1] (setting [7]) it was 93.6%; in experiment [3] it was 105% (inactive). For the same compound, the values for the GFP response relative to DMSO in experiment [2], in experiment [2] (setting [8]) and in experiment [2] (setting [9]) were 137% (inactive), 123% and 143%, respectively. In addition, the GFP response, % of DMSO was 64.6% (inactive) in experiment [4], 140% (inactive) in experiment [5], 121% in experiment [5] (setting [6]) and 140% in experiment [5] (setting [7]).
For `CCCOc1ccc(C(=O)NNC(=S)NC(=O)c2ccccc2)cc1`, the GFP response vs DMSO is 114% (inactive) in experiment [1], 111% in experiment [1] (setting [6]), 113% in experiment [1] (setting [7]) and 128% (inactive) in experiment [3]. Besides, the GFP response relative to DMSO in experiment [2] is 149% (inactive); in experiment [2] (setting [8]), 136%; in experiment [2] (setting [9]), 150%. Further, the GFP response, % of DMSO was 98.3% (inactive) in experiment [4], 114% (inactive) in experiment [5], 116% in experiment [5] (setting [6]) and 108% in experiment [5] (setting [7]).
As for `COc1ccc(Br)cc1/C=N/NC(=O)Cn1nnnc1N`, the GFP response vs DMSO in experiment [1] was 99.2% (inactive); in experiment [1] (setting [6]), 97.6%; in experiment [1] (setting [7]), 103%; in experiment [3], 109% (inactive). For the same compound, the figures for the GFP response relative to DMSO in experiment [2], in experiment [2] (setting [8]) and in experiment [2] (setting [9]) were 99.2% (inactive), 97.6% and 100%, respectively. Further, the GFP response, % of DMSO in experiment [4] is 95.8% (inactive); in experiment [5], 104% (inactive); in experiment [5] (setting [6]), 103%; in experiment [5] (setting [7]) it was 106%.
In the case of `CCCC(=O)Nc1ccc(NC(=O)c2cc3ccccc3o2)c(OC)c1`, the GFP response vs DMSO in experiment [1] is 98.8% (inactive); in experiment [1] (setting [6]) it was 98.4%; in experiment [1] (setting [7]), 98%; in experiment [3] it was 103% (inactive). Moreover, the results for the GFP response relative to DMSO in experiment [2], in experiment [2] (setting [8]) and in experiment [2] (setting [9]) were 98.2% (inactive), 99.1% and 98.4%, respectively. Besides, the GFP response, % of DMSO is 102% (inactive) in experiment [4], 97.3% (inactive) in experiment [5], 99.2% in experiment [5] (setting [6]) and 87% in experiment [5] (setting [7]).
For the compound `Cc1nn2c(N3CCOCC3)c3c(nc2c1-c1ccccc1)CCCC3`, the GFP response vs DMSO was 103% (inactive) in experiment [1], 102% in experiment [1] (setting [6]), 102% in experiment [1] (setting [7]) and 103% (inactive) in experiment [3]. The GFP response relative to DMSO in experiment [2] was 101% (inactive); in experiment [2] (setting [8]), 96%; in experiment [2] (setting [9]), 102%. Also, the GFP response, % of DMSO was 103% (inactive) in experiment [4], 103% (inactive) in experiment [5], 101% in experiment [5] (setting [6]) and 102% in experiment [5] (setting [7]).
As for `COc1ccc(N2C(=O)CC(Sc3nccc(C)n3)C2=O)cc1` (stereo not drawn), the GFP response vs DMSO in experiment [1] was 97.2% (inactive); in experiment [1] (setting [6]), 98%; in experiment [1] (setting [7]), 96.5%; in experiment [3] it was 104% (inactive). The GFP response relative to DMSO in experiment [2] is 98.8% (inactive); in experiment [2] (setting [8]), 101%; in experiment [2] (setting [9]) it was 98.5%. The GFP response, % of DMSO is 107% (inactive) in experiment [4], 99.3% (inactive) in experiment [5], 96.4% in experiment [5] (setting [6]) and 100% in experiment [5] (setting [7]).
As for `CN(CCCS(=O)(=O)[O-])c1ccc(/C=C/c2ccc3ccccc3[n+]2C)cc1`, the GFP response vs DMSO in experiment [1] is 101% (inactive); in experiment [1] (setting [6]), 100%; in experiment [1] (setting [7]) it was 101%; in experiment [3], 111% (inactive). Moreover, the GFP response relative to DMSO in experiment [2] is 102% (inactive); in experiment [2] (setting [8]) it was 102%; in experiment [2] (setting [9]), 104%. Further, the GFP response, % of DMSO in experiment [4] was 99.6% (inactive); in experiment [5] it was 106% (inactive); in experiment [5] (setting [6]) it was 106%; in experiment [5] (setting [7]) it was 106%.
For `CCOc1ccc(Nc2nc(N(C)c3ccccc3)nc(N)c2[N+](=O)[O-])cc1`, the GFP response vs DMSO in experiment [1] is 92.1% (inactive); in experiment [1] (setting [6]), 94.7%; in experiment [1] (setting [7]), 91.7%; in experiment [3], 106% (inactive). Moreover, the GFP response relative to DMSO in experiment [2] is 96.5% (inactive); in experiment [2] (setting [8]), 95%; in experiment [2] (setting [9]), 95.6%. Moreover, the GFP response, % of DMSO is 113% (inactive) in experiment [4], 104% (inactive) in experiment [5], 104% in experiment [5] (setting [6]) and 106% in experiment [5] (setting [7]).
For the compound `CC(=O)Oc1oc(-c2ccccc2)nc1C=Nc1ccccc1`, the GFP response vs DMSO in experiment [1] was 102% (inactive); in experiment [1] (setting [6]), 101%; in experiment [1] (setting [7]), 98.6%; in experiment [3] it was 97.2% (inactive). The values for the GFP response relative to DMSO in experiment [2], in experiment [2] (setting [8]) and in experiment [2] (setting [9]) were 126% (inactive), 119% and 130%, respectively. In addition, the GFP response, % of DMSO in experiment [4] was 95.2% (inactive); in experiment [5], 90.3% (inactive); in experiment [5] (setting [6]), 92.3%; in experiment [5] (setting [7]), 89.3%.
As for `Cc1ccc(Sc2ncnc3onc(C)c23)cc1`, the GFP response vs DMSO in experiment [1] is 95.4% (inactive); in experiment [1] (setting [6]), 95.7%; in experiment [1] (setting [7]), 95.5%; in experiment [3], 96.8% (inactive). Further, the GFP response relative to DMSO in experiment [2] is 117% (inactive); in experiment [2] (setting [8]), 117%; in experiment [2] (setting [9]) it was 117%. Further, the GFP response, % of DMSO is 99% (inactive) in experiment [4], 105% (inactive) in experiment [5], 105% in experiment [5] (setting [6]) and 102% in experiment [5] (setting [7]).
For `CCN(CC)C(=O)c1ccc2c3c(cccc13)C(=O)N(CCc1ccc(OC)c(OC)c1)C2=O`, the GFP response vs DMSO in experiment [1] was 98.8% (inactive); in experiment [1] (setting [6]), 99.3%; in experiment [1] (setting [7]), 98.8%; in experiment [3], 99.5% (inactive). The GFP response relative to DMSO was 108% (inactive) in experiment [2], 97.9% in experiment [2] (setting [8]) and 109% in experiment [2] (setting [9]). Moreover, the GFP response, % of DMSO in experiment [4] was 95.2% (inactive); in experiment [5] it was 96.4% (inactive); in experiment [5] (setting [6]) it was 98.3%; in experiment [5] (setting [7]), 94.5%.
